Columns and labels:
E6M = assay: Fluorescent E6 thermal stability assay; type: binding, HPV16; conditions: E6M melting curve 20-80 °C, 4 µM E6M, 10 µM compound
Procedure, shortened: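 Full-length untagged E6M: bacterially expressed 6xHis-SUMO fusion, SUMO-protease cleaved, SUMO removed on Ni-NTA. E6M mixed in buffer with SYPRO orange and test compound in DMSO, or DMSO control. Controls: protein only, compound only. Heated 20–80 °C in a real-time PCR instrument; fluorescence at 580 nm (dye bound to protein) read against temperature. Run in replicate.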

HCT116 cells [1] = assay: p53 level Western blot in HCT116 cells; type: cell-based, human
Procedure, shortened: (§1)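 Cells plated, then dosed next day with increasing concentrations of test compound in DMSO, or DMSO control, for 48 h. HCT116 (colon, wild-type p53) got the same concentrations as SiHa/HeLa. Cells washed twice, lysed in RIPA buffer with protease inhibitors, and protein normalised by BCA. Lysates run on SDS-PAGE, transferred to PVDF and probed with anti-p53 antibody.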

SiHa cells = assay: Cell proliferation in SiHa cells; type: cell-based, human; conditions: data not shown
E6–E6AP interaction = E6–E6AP interaction (Human papillomavirus type 16, UniProt P03126); assay: ELISA-based E6–E6AP association assay; type: binding, HPV16; conditions: E6M-GST / MBP-E6AP association
PA-1 cells = assay: p53 level Western blot in PA-1 cells; type: cell-based, human; conditions: PA-1, Western blot of remaining cells after treatment
Procedure, shortened: (§2)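 PA-1 and PA-1/HPV16 E6 cells treated with test compound at the same concentrations used for the resazurin viability test. Remaining cells washed, lysed in RIPA buffer with protease inhibitors and protein normalised by BCA. Lysates resolved by SDS-PAGE, transferred to PVDF and immunoblotted for p53.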

PA-1/E6 cells [2] = assay: Resazurin cell viability, PA-1/E6 cells; type: cell-based, human; conditions: PA-1/E6, 24 h
Procedure, shortened: (§3)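 Cells plated on day 1; test compound in DMSO, or DMSO, added on day 2. Puromycin as control. Flavonoid compounds and puromycin incubated 24 h. Resazurin then added to 5 μM final for 1 h; resorufin fluorescence read at 590 nm as a surrogate for viability. Cells: HCT116, parental PA-1 (human ovarian teratocarcinoma) or PA-1 stably transfected with HPV16 E6.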

[3] = Resazurin cell viability, PA-1/E6 cells; type: cell-based, human; conditions: human, PA-1/E6 cells (PA-1 cells stably transfected with E6)
Procedure, shortened: as §3

HeLa (HPV18 integrated) = assay: p53 level Western blot in HeLa cells; type: cell-based, human; conditions: 48 h, compound 1–10 μM
Procedure, shortened: as §1

PA-1/E6 cells [4] = assay: p53 level Western blot in PA-1/E6 cells; type: cell-based, human; conditions: PA-1/E6, Western blot of remaining cells after treatment
Procedure, shortened: as §2

HCT116 cells [5] = assay: MTS cytotoxicity assay in HCT116 cells; type: cell-based, human; conditions: HCT116, 48 h, all concentrations tested 1.6–25 μM
SiHa (HPV16 integrated) = assay: p53 level Western blot in SiHa cells; type: cell-based, human; conditions: 48 h, compound 1–10 μM
Procedure, shortened: as §1

HeLa cells = assay: Cell proliferation in HeLa cells; type: cell-based, human; conditions: data not shown
PA-1 parental cells = assay: Resazurin cell viability, PA-1 parental cells; type: cell-based, human; conditions: 24 h
Procedure, shortened: as §3

HCT116 cells [6] = assay: Resazurin cell viability, HCT116 cells; type: cell-based, human; conditions: HCT116, 24 h
Procedure, shortened: as §3

HPV-positive cell lines [7] = conditions: HPV-positive cell lines ref 33; cited from earlier work
HPV-positive cell lines [8] = conditions: cited from earlier work
[9] = HCT116, same concentrations as viability test (Figure 6B)

E6–E6AP interaction, sequence (P03126 whole entry): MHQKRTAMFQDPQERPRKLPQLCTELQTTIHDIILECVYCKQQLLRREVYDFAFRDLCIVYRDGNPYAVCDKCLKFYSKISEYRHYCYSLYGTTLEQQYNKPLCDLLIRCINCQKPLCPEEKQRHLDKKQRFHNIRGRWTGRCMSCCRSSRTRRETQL
E6–E6AP interaction, sequence (Q05086 363-440, further chain): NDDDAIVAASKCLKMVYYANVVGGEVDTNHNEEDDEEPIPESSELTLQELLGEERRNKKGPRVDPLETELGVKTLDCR

| Structure (SMILES) | p53 levels (HCT116 cells [1]; [9]) | Inhibition of cell proliferation (SiHa cells) | ELISA IC50 (stated in words) (E6–E6AP interaction) | p53 levels (PA-1 cells) | Cell viability (resazurin) (PA-1/E6 cells [2]) | viability at 24 h [3] | p53 levels (PA-1/E6 cells [4]) | Inhibition of cell proliferation (HeLa cells) | other results |
| --- | --- | --- | --- | --- | --- | --- | --- | --- | --- |
| O=c1c(O)c(-c2ccc(O)c(O)c2)oc2c(O)c(O)cc(O)c12 [Gossypetin] | unchanged | did not observe an inhibition of cell proliferation | sub-micromolar | unchanged | sensitive | > 50% | concentration dependent increase | did not observe an inhibition of cell proliferation | Thermal Stability (E6M): stabilizes E6M; p53 levels (HeLa (HPV18 integrated)): significant increase in p53 levels; Toxicity (MTS) (HCT116 cells [5]): not toxic; p53 levels (SiHa (HPV16 integrated)): significant increase in p53 levels |
| COc1ccc(C[C@H](N)C(=O)N[C@H]2[C@@H](O)[C@H](n3cnc4c(N(C)C)ncnc43)O[C@@H]2CO)cc1 [Puromycin, reference compound] |  |  |  |  | equally cytotoxic |  |  |  | Cell viability (resazurin) (PA-1 parental cells): equally cytotoxic; Cell viability (resazurin) (HCT116 cells [6]): equally cytotoxic |
| O=c1cc(-c2ccccc2)oc2cc(O)c(O)c(O)c12 [baicalein] | unchanged | did not observe an inhibition of cell proliferation | sub-micromolar | unchanged | sensitive | > 50% | concentration dependent increase | did not observe an inhibition of cell proliferation |  |
| CC[n+]1c(-c2ccccc2)c2cc(N)ccc2c2ccc(N)cc21 [ethidium bromide, Ethidium bromide, reference compound] |  |  |  |  |  |  |  |  | p53 levels (HCT116 cells [1]; HCT116 (HPV-negative, wild-type p53), 48 h, Western blot): effectively stabilized p53 |
| O=c1cc(-c2ccc(O)c(O)c2)oc2cc(O)cc(O)c12 [luteolin] |  |  |  |  |  |  |  |  | p53 and p21Cip1/Waf1 protein (HPV-positive cell lines [7]): increase in p53 and p21^Cip1/Waf1 protein; Viability of HPV-positive cell lines (HPV-positive cell lines [8]): decreased viability |

— paper PMC4145632 (ACS Chemical Biology, 2014)
